# Results published in ChEMBL document CHEMBL1122917, “Vinblastin-23-oyl amino acid derivatives: chemistry, physicochemical data, toxicity, and antitumor activities against P388 and L1210 leukemias” (J Med Chem, 1985).
# Experiments:
# Assay type in all cases: functional
# Mus musculus [1] = test: Number of survivors of DBA2 mice on 60th day after inoculation with L1210 leukemia cell line intravenously at a dose of 12.5 mg/kg/day; 0/10; conditions: route intravenous
# Mus musculus [2] = test: Percent increase in life span at dose 5 mg/kg/day in 10 mice implanted with P388 leukemia cell line
# In short: (§1)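 Female DBA2 mice inoculated iv on day 0 with 10^4 P388 cells; single iv treatment on day 1 with drug as sulfate salt in physiological saline. Survival followed; %ILS from all deaths and survivors as (T/C × 100) − 100, maximal MST 30 days; survivors counted on days 30 and 60. Most experiments confirmed three times.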
# Mus musculus [3] = test: Number of survivors on 60th day at dose 10 mg/kg/day in 10 mice implanted with P388 leukemia cell line
# Mus musculus [4] = test: Percent increase in life span at dose 25 mg/kg/day in 10 mice implanted with P388 leukemia cell line
# Mus musculus [5] = test: Percent increase in life span at dose 15 mg/kg/day in 10 mice implanted with P388 leukemia cell line; in short: as §1
# Mus musculus [6] = test: Percent increase in life span at dose 10 mg/kg/day in 10 mice implanted with P388 leukemia cell line; in short: as §1
# Mus musculus [7] = test: Number of survivors on 30th day at dose 15 mg/kg/day in 10 mice implanted with P388 leukemia cell line
# Mus musculus [8] = test: Number of survivors on 30th day at dose 25 mg/kg/day in 10 mice implanted with P388 leukemia cell line
# Mus musculus [9] = test: Number of survivors on 30th day at dose 12.5 mg/kg/day in 10 mice implanted with P388 leukemia cell line
# Mus musculus [10] = test: Percent increase in life span at dose 12.5 mg/kg/day in 10 mice implanted with P388 leukemia cell line; in short: as §1
# Mus musculus [11] = test: Number of survivors on 30th day at dose 10 mg/kg/day in 10 mice implanted with P388 leukemia cell line
# Mus musculus [12] = test: Number of survivors on 60th day at dose 15 mg/kg/day in 10 mice implanted with P388 leukemia cell line
# Mus musculus [13] = test: Number of survivors on 60th day at dose 12.5 mg/kg/day in 10 mice implanted with P388 leukemia cell line
# Mus musculus [14] = test: Number of survivors on 60th day at dose 25 mg/kg/day in 10 mice implanted with P388 leukemia cell line
# Mus musculus [15] = test: Percent increase in life span of DBA2 mice after inoculation with L1210 leukemia intravenously at a dose of 12.5 mg/kg per day; conditions: route intravenous
# In short: (§2)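 Female DBA2 mice inoculated iv on day 0 with 10^4 L1210 cells; drugs given iv as sulfate salts in physiological saline, mostly once on day 1. %ILS from all deaths and survivors as (T/C × 100) − 100; survivors scored on days 30 and 60.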
# Mus musculus [16] = test: Number of survivors on 30th day at dose 5 mg/kg/day in 10 mice implanted with P388 leukemia cell line
# Mus musculus [17] = test: Number of survivors of DBA2 mice on 30th day after inoculation with L1210 leukemia cell line intravenously at a dose of 12.5 mg/kg/day; 0/10; conditions: route intravenous
# Mus musculus [18] = test: Number of survivors on 60th day at dose 5 mg/kg/day in 10 mice implanted with P388 leukemia cell line
# Mus musculus [19] = test: Percent increase in life span at dose 6 mg/kg/day in 10 mice implanted with P388 leukemia cell line; in short: as §1
# Mus musculus [20] = test: Number of survivors on 60th day at dose 9 mg/kg/day in 10 mice implanted with P388 leukemia cell line
# Mus musculus [21] = test: Number of survivors on 60th day at dose 6 mg/kg/day in 10 mice implanted with P388 leukemia cell line
# Mus musculus [22] = test: Percent increase in life span at dose 7 mg/kg/day in 10 mice implanted with P388 leukemia cell line; in short: as §1
# Mus musculus [23] = test: Percent increase in life span at dose 3 mg/kg/day in 10 mice implanted with P388 leukemia cell line; in short: as §1
# Mus musculus [24] = test: Percent increase in life span at dose 8 mg/kg/day in 10 mice implanted with P388 leukemia cell line; in short: as §1
# Mus musculus [25] = test: Number of survivors of DBA2 mice on 30th day after inoculation with L1210 leukemia cell line intravenously at a dose of 7 mg/kg/day; 0/10; conditions: route intravenous
# Mus musculus [26] = test: Number of survivors on 60th day at dose 3 mg/kg/day in 10 mice implanted with P388 leukemia cell line
# Mus musculus [27] = test: Number of survivors on 30th day at dose 6 mg/kg/day in 10 mice implanted with P388 leukemia cell line
# Mus musculus [28] = test: Number of survivors on 60th day at dose 7 mg/kg/day in 10 mice implanted with P388 leukemia cell line; in short: as §1
# Mus musculus [29] = test: Number of survivors on 30th day at dose 3 mg/kg/day in 10 mice implanted with P388 leukemia cell line; 0/10
# Mus musculus [30] = test: Number of survivors on 30th day at dose 8 mg/kg/day in 10 mice implanted with P388 leukemia cell line
# Mus musculus [31] = test: Percent increase in life span of DBA2 mice after inoculation with L1210 leukemia intravenously at a dose of 7 mg/kg per day; conditions: route intravenous; in short: as §2
# Mus musculus [32] = test: Number of survivors of DBA2 mice on 60th day after inoculation with L1210 leukemia cell line intravenously at a dose of 6 mg/kg/day; 0/10; conditions: route intravenous
# Mus musculus [33] = test: Number of survivors of DBA2 mice on 60th day after inoculation with L1210 leukemia cell line intravenously at a dose of 7 mg/kg/day; 0/10; conditions: route intravenous
# Mus musculus [34] = test: Number of survivors of DBA2 mice on 30th day after inoculation with L1210 leukemia cell line intravenously at a dose of 6 mg/kg/day; 0/10; conditions: route intravenous
# Mus musculus [35] = test: Percent increase in life span of DBA2 mice after inoculation with L1210 leukemia intravenously at a dose of 6 mg/kg per day; conditions: route intravenous; in short: as §2
# Mus musculus [36] = test: Number of survivors on 30th day at dose 9 mg/kg/day in 10 mice implanted with P388 leukemia cell line
# Mus musculus [37] = test: Number of survivors on 60th day at dose 8 mg/kg/day in 10 mice implanted with P388 leukemia cell line; in short: as §1
# Mus musculus [38] = test: Number of survivors on 30th day at dose 7 mg/kg/day in 10 mice implanted with P388 leukemia cell line
# Mus musculus [39] = test: Percent increase in life span at dose 9 mg/kg/day in 10 mice implanted with P388 leukemia cell line; in short: as §1
# Mus musculus [40] = test: Percent increase in life span at dose 80 mg/kg/day in 10 mice implanted with P388 leukemia cell line; in short: as §1
# Mus musculus [41] = test: Number of survivors on 60th day at dose 70 mg/kg/day in 10 mice implanted with P388 leukemia cell line; 0/10
# Mus musculus [42] = test: Number of survivors on 60th day at dose 55 mg/kg/day in 10 mice implanted with P388 leukemia cell line; 0/10
# Mus musculus [43] = test: Percent increase in life span at dose 65 mg/kg/day in 10 mice implanted with P388 leukemia cell line; in short: as §1
# Mus musculus [44] = test: Percent increase in life span at dose 70 mg/kg/day in 10 mice implanted with P388 leukemia cell line; in short: as §1
# Mus musculus [45] = test: Number of survivors on 30th day at dose 55 mg/kg/day in 10 mice implanted with P388 leukemia cell line; 0/10
# Mus musculus [46] = test: Number of survivors on 30th day at dose 80 mg/kg/day in 10 mice implanted with P388 leukemia cell line; 0/10
# Mus musculus [47] = test: Percent increase in life span at dose 55 mg/kg/day in 10 mice implanted with P388 leukemia cell line; in short: as §1
# Mus musculus [48] = test: Number of survivors on 60th day at dose 65 mg/kg/day in 10 mice implanted with P388 leukemia cell line; 0/10
# Mus musculus [49] = test: Number of survivors on 30th day at dose 70 mg/kg/day in 10 mice implanted with P388 leukemia cell line; 0/10
# Mus musculus [50] = test: Number of survivors on 60th day at dose 80 mg/kg/day in 10 mice implanted with P388 leukemia cell line; 0/10
# Mus musculus [51] = test: Percent increase in life span at dose 60 mg/kg/day in 10 mice implanted with P388 leukemia cell line; in short: as §1
# Mus musculus [52] = test: Number of survivors on 30th day at dose 60 mg/kg/day in 10 mice implanted with P388 leukemia cell line; 0/10
# Mus musculus [53] = test: Number of survivors on 30th day at dose 65 mg/kg/day in 10 mice implanted with P388 leukemia cell line; 0/10
# Mus musculus [54] = test: Number of survivors on 60th day at dose 60 mg/kg/day in 10 mice implanted with P388 leukemia cell line; 0/10; in short: as §1
structure (smiles),measurement,setting,value
CCOC(=O)[C@H](C)NC(=O)[C@@]1(O)[C@H](O)[C@]2(CC)C=CCN3CC[C@@]4(c5cc([C@@]6(C(=O)OC)C[C@H]7C[N@](CCc8c6[nH]c6ccccc86)C[C@](O)(CC)C7)c(OC)cc5N(C)[C@@]14C)[C@@H]32,Survivors,Mus musculus [1],0
same,ILS at 5 mg/kg/day,Mus musculus [2],27.6%
same,Survivors,Mus musculus [3],2
same,ILS at 25 mg/kg/day,Mus musculus [4],63.8%
same,ILS at 15 mg/kg/day,Mus musculus [5],39%
same,ILS at 10 mg/kg/day,Mus musculus [6],36.8%
same,Survivors,Mus musculus [7],0
same,Survivors,Mus musculus [8],2
same,Survivors,Mus musculus [9],1
same,ILS at 12.5 mg/kg/day,Mus musculus [10],46%
same,Survivors,Mus musculus [11],2
same,Survivors,Mus musculus [12],0
same,Survivors,Mus musculus [13],1
same,Survivors,Mus musculus [14],1
same,ILS at 12.5 mg/kg/day,Mus musculus [15],50%
same,Survivors,Mus musculus [16],0
same,Survivors,Mus musculus [17],0
same,Survivors,Mus musculus [18],0
CC[C@H](C)[C@H](NC(=O)[C@@]1(O)[C@H](O)[C@]2(CC)C=CCN3CC[C@@]4(c5cc([C@@]6(C(=O)OC)C[C@H]7C[N@](CCc8c6[nH]c6ccccc86)C[C@](O)(CC)C7)c(OC)cc5N(C)[C@@]14C)[C@@H]32)C(=O)OC,ILS at 5 mg/kg/day,Mus musculus [2],66.5%
same,ILS at 6 mg/kg/day,Mus musculus [19],118%
same,Survivors,Mus musculus [20],4
same,Survivors,Mus musculus [21],0
same,ILS at 7 mg/kg/day,Mus musculus [22],164%
same,ILS at 3 mg/kg/day,Mus musculus [23],41.3%
same,ILS at 8 mg/kg/day,Mus musculus [24],149%
same,Survivors,Mus musculus [25],0
same,Survivors,Mus musculus [26],0
same,Survivors,Mus musculus [27],3
same,Survivors,Mus musculus [28],2
same,Survivors,Mus musculus [29],0
same,Survivors,Mus musculus [30],3
same,ILS at 7 mg/kg/day,Mus musculus [31],64%
same,Survivors,Mus musculus [32],0
same,Survivors,Mus musculus [33],0
same,Survivors,Mus musculus [34],0
same,ILS at 6 mg/kg/day,Mus musculus [35],65.7%
same,Survivors,Mus musculus [36],4
same,Survivors,Mus musculus [37],3
same,Survivors,Mus musculus [16],3
same,Survivors,Mus musculus [38],5
same,ILS at 9 mg/kg/day,Mus musculus [39],48.3%
same,Survivors,Mus musculus [18],1
CCCCOC(=O)[C@H](CC(C)C)NC(=O)[C@@]1(O)[C@H](O)[C@]2(CC)C=CCN3CC[C@@]4(c5cc([C@@]6(C(=O)OC)C[C@H]7C[N@](CCc8c6[nH]c6ccccc86)C[C@](O)(CC)C7)c(OC)cc5N(C)[C@@]14C)[C@@H]32,ILS at 80 mg/kg/day,Mus musculus [40],27.6%
same,Survivors,Mus musculus [41],0
same,Survivors,Mus musculus [42],0
same,ILS at 65 mg/kg/day,Mus musculus [43],13.8%
same,ILS at 70 mg/kg/day,Mus musculus [44],26.7%
same,Survivors,Mus musculus [45],0
same,Survivors,Mus musculus [46],0
same,ILS at 55 mg/kg/day,Mus musculus [47],23%
same,Survivors,Mus musculus [48],0
same,Survivors,Mus musculus [49],0
same,Survivors,Mus musculus [50],0
same,ILS at 60 mg/kg/day,Mus musculus [51],26%
same,Survivors,Mus musculus [52],0
same,Survivors,Mus musculus [53],0
same,Survivors,Mus musculus [54],0
